H69AR inhibit: growth inhibitors of human H69AR lung tumor cells. hit rate 6% among 85,000. AID 598. viability, % at 10 µM. H69AR lung tumor viability, ATP luminescence, 72 h; active compounds read low;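 active = viability at or below 40%; inactive = viability above 40%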;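 also: multidrug resistant small cell line overexpressing MRP-1 efflux transporter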
HCT116 PTEN-null: suppresses growth of cells with PTEN deletion. viability, % at 10 µM. HCT116 PTEN-null viability, CellTiter-Glo, 60 h; active compounds read low. AID 827. hit rate 1.2% among 140,000;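 active = viability at or below a set limit, 4 SD under the median of all tested compounds, cut at about 3.7% in these data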;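 also: PTEN knockout HCT116 line with beta catenin targeted HCT116 as companion control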
HUVEC prolif 384: blocks proliferation of human endothelial cells; HUVEC proliferation, CellTiter-Glo luminescence, 72 h; active compounds read low; viability, % at 10 µM (by protocol); hit rate 1.1% among 86,000; AID 648;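 active = viability at or below 30%; inactive = viability above 30%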
HCT116 bCat-KO: beta-catenin-lacking colon tumor cell growth suppression | HCT116 beta-catenin knockout viability, CellTiter-Glo, 60 h; active compounds read low | viability, % at 10 µM | hit rate 1.5% among 140,000;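 active = viability at or under a set limit, the compound median less 4 SD, cut at about 6% in these data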
Fibroblast inh: blocks proliferation of human lung fibroblasts. LL 47 human lung fibroblast viability, ATP luminescence; active compounds read low. viability, % at 10 µM. hit rate 1.1% among 85,000;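 active = viability at or below 50% in the single dose screen; inactive = viability above 50%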;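 also: compound exposure lasted 72 h before the ATP readout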
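Benchmarks: Cell-only wells, no compound | Test system: LL 47 human lung fibroblasts, passage 12 or lower | Input: 1,150 cells/well | Measured by: CellTiter-Glo luminescence measuring cellular ATP | Medium: IMEM, 15% FBS supplement | Schedule: Overnight attachment after seeding, then 72 h compound exposure at 37 °C | Doses: Compound addition at 0.1% DMSO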
Hits are given with their value; 0 = inactive; - = no result given. Shown is part of a subset that was picked to be rich in hits.

SMILES	H69AR inhibit	HCT116 PTEN-null	HUVEC prolif 384	HCT116 bCat-KO	Fibroblast inh
O=S(=O)(/N=C(\c1ccccc1F)N1CCCCC1)c1ccccc1	-	0	-	0	-
Cc1ccc(C)c(CSc2nnc(CCN)o2)c1	31	0	0	0	0
Cc1cc(C(=O)OCC(=O)NCc2ccco2)c(C)n1-c1ccc(F)cc1	21	0	0	0	0
CCOC(=O)C1CCN(Cc2ccccc2C(F)(F)F)CC1	0	0	0	0	0
O=[N+]([O-])c1ccc(Sc2cccc3cccnc23)c([N+](=O)[O-])c1	1.6	2.2	0	1.6	4.2
O=[N+]([O-])c1cccc(C=Nc2cc3c(cc2Br)OCCO3)c1	-	0	-	0	-
CCOc1ccc(N=CC2=C(O)CC(C)(C)CC2=O)cc1	39.8	0	0	0	0
CC(C)N1CC(O)=C(c2nc3ccccc3c(=O)[nH]2)C1=N	0	0	0	0	0
COc1ccc(NC(=O)/C(C#N)=C/c2ccc(OCc3ccccc3F)cc2)cc1	-	0	-	0	-
CCOc1nc(-c2ccccc2Cl)ccc1C#N	-	0	-	0	-
CC(C)COC(=O)c1ccc2c(c1O)C(=O)c1ccccc1C2=O	0	0	10	0	0
NN1C(=O)c2cccc3c(C(=O)O)ccc(c23)C1=O	-	0	-	0	-
CCOC(=O)CC(NS(=O)(=O)c1ccc(OC)c(C)c1)c1cccc([N+](=O)[O-])c1 (centres undefined)	-	0	-	0	-
Cc1cccc(OCC(=O)Nc2cccc(-c3nnc(-c4ccccc4)o3)c2)c1C	9.8	0	0	0	0
COc1ccccc1OCCCCN1CCN(c2ccccc2OC)CC1	0	0	0	0	0
CCCCNc1ncnc2c1cnn2-c1ccccc1	13	0	0	0	0
COc1ccc(CCn2c(C)cc(C(=O)CSc3nnnn3-c3ccccc3)c2C)cc1OC	0	0	0	0	0
c1ccc(-c2noc(-c3ccc4ccccc4c3)n2)nc1	0	0	0	0	0
C=CCn1c(C)cc(C(=O)Cn2ncc(Cl)c(Cl)c2=O)c1C	-	1.4	-	1.7	-
CCN(CC)CCn1c(=N)n(CCOc2ccccc2)c2ccccc21	10.2	0	0	0	32.5
CCSc1nnc(NC(=O)NC(CC)(C(F)(F)F)C(F)(F)F)s1	14	0	0	0	0
CC(=O)N1CCN(c2ccccc2NC(=O)COc2cc(C)ccc2C(C)C)CC1	35	0	0	0	0
COc1cccc(NC(=O)COC(=O)c2c3c(nc4ccccc24)CCC(C)C3)c1 (centres undefined)	22.9	1.4	0	1.7	0
CCCSc1nc(O)c(C(c2ccc(OC)c(O)c2)c2c(O)nc(SCCC)n(C)c2=O)c(=O)n1C	-	0	-	0	-
CCO/N=C(\C)c1c(O)c(CC)c(-c2ccccc2)n(-c2ccccc2)c1=O	0	0	0	0	0
SMILES	H69AR inhibit	HCT116 PTEN-null	HUVEC prolif 384	HCT116 bCat-KO	Fibroblast inh
COc1cc2c(cc1OC)C(c1ccc(-c3cc(Cl)ccc3Cl)o1)=NCC2	0	3.3	0	0	0
CCOc1ccc(N(CC(=O)Nc2cccc(Cl)c2)S(=O)(=O)c2c(C)noc2C)cc1	30	0	0	0	0
COc1ccc(-c2cc(C#N)nc(N3CCNCC3)n2)cc1	1.4	0.4	0	0.6	2.0
CCCCS(=O)(=O)/C=C\C1C2C=CC(C2)C1S(=O)(=O)CCCC (centres undefined)	0	0	0	0	0
CCOc1ccccc1-c1nc(-c2ccc(NC(=O)Cc3ccccc3OC)cc2)no1	0	0	0	0	0
C=CCSC(=S)NC1CCS(=O)(=O)C1 (centres undefined)	-	0	-	0	-
CCC1Oc2ccc(C)cc2N(CC(=O)N(Cc2ccncc2)Cc2ccco2)C1=O (centres undefined)	34	0	0	0	0
Cc1nn(Cc2cccc(C(=O)NC34CC5CC(CC(C5)C3)C4)c2)c(C)c1Br	0	0	29.4	0	0
O=C(Nc1ccc(Cl)cc1)N1CCCN(Cc2ccc(F)cc2)C1	39	0.7	0	0.6	29
CN(/N=C/c1cc([N+](=O)[O-])ccc1O)c1ccccc1	-	0	-	0	-
O=C(NC(=S)NCCN1CCOCC1)c1ccc(Cl)cc1	-	0	-	0	-
Cc1ccc(N=c2ssnc2Cl)cc1	2.4	0	0	0	0
CCOC(=O)c1sc(Nc2nc3ccc(OC)cc3s2)cc1C	-	0	-	0	-
COc1ccc(CNC(=O)CCSc2nc(-c3ccc4c(c3)OCO4)cc(C(F)(F)F)n2)cc1	33	0	0	0	0
Cc1c(Br)c([N+](=O)[O-])nn1CC(=O)Nc1ccc(Cc2ccncc2)cc1	-	0	-	0	-
COC(=O)C1(C(=O)OC)NOC2C(=O)N(c3ccccc3)C(=O)C21 (centres undefined)	-	0	-	0	-
COc1ccc(C(=O)NNC(=O)CN2CCN(c3nc(-c4ccccc4)cs3)CC2)cc1	-	0	-	0	-
CCCC1OC23CCCCC2C(C#N)(C(=N)O3)C1(C#N)C#N (centres undefined)	22	0	0	0	0
CCNc1nc(SCCOc2ccc(C)cc2)nc(N(C)C)n1	31	0	0	0	0
CC(C)[C@H](NC(=O)c1cccc(S(=O)(=O)N2CCOCC2)c1)C(=O)Nc1nc2ccccc2s1	-	0	-	0	-
C=CCn1c(=O)c2c3c(sc2n2c(Nc4ccc(C(=O)OCC)cc4)nnc12)CCCC3	39	0	0	0	0
CN(C)c1ccc(/C=C/c2ccc3ccccc3[n+]2C)cc1	-	2.0	-	2.1	-
COc1ccc(Cl)cc1N(CC(=O)NC(C)(C)C)S(=O)(=O)c1ccc(C)c([N+](=O)[O-])c1	-	0	-	0	-
CCOc1c(OC(C)=O)ccc(/C=C/c2ccc3cccc(OC(C)=O)c3n2)c1[N+](=O)[O-]	-	3.2	-	1.5	-
c1ccc2[nH]c3cc4ncnc4cc3nc2c1	-	0	-	0	-
SMILES	H69AR inhibit	HCT116 PTEN-null	HUVEC prolif 384	HCT116 bCat-KO	Fibroblast inh
O=C(N/N=C/C=C\c1ccccc1[N+](=O)[O-])c1cc(-c2ccc3ccccc3c2)n[nH]1	-	0	-	4.7	-
O=C(NC1CCCC1)c1cnn2c(C(F)(F)F)cc(-c3ccc4c(c3)OCO4)nc12	17.1	0	27.9	0	0
Cc1ccc(CNC(=O)C(=O)NCC2OCCN2C(=O)c2cccs2)cc1 (centres undefined)	-	0	-	0	-
COc1ccccc1NC(=O)CN1CCN(CC(=O)Nc2ccc(Cl)c(C(F)(F)F)c2)CC1	27	0	0	0	0
CCCCCCOC(=O)C(C#N)c1nc2ccccc2nc1N1CCOCC1 (centres undefined)	0	0	0	0	0
O=C(Nc1ccccc1F)c1ccc(CSc2ccccc2)o1	-	0	-	0	-
CCN(CC)c1ccc(/C=c2\sc3nnc(-c4ccccc4Cl)n3c2=O)cc1	0	0	0	0	0
COc1ccc(C2Nc3ccc4ccccc4c3-c3c2c(=O)oc2ccccc32)cc1 (centres undefined)	-	1.5	-	3.2	-
Cc1cccc2sc(NNC(=O)C3COc4ccccc4O3)nc12 (centres undefined)	-	0.5	-	1.2	-
CCC(C)[C@H](NC(=O)NCCCn1ccnc1)C(=O)OC (some centres undefined)	-	0	-	0	-
Cc1ccc(-c2c(C(=O)NCc3ccc(F)cc3)oc(=O)c3ccccc23)cc1	-	0	-	0	-
CC(C)NC(=O)c1ccc(OC2CSC2)cc1	0	0	0	0	0
